Most compounds without a hit are left out; they make up all but 3.4% or so of the library.
MC4R barr agon = MC4R agonists recruiting beta-arrestin, primary screen, cell-based, luminescence, agonist arm of biased-ligand search. Melanocortin receptor 4 (Homo sapiens), P32245. U2OS MC4R beta-arrestin complementation; percent of melanotan II response, DMSO zero. activation, % at 8.9 µM. 0.98% of 360,000 active;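 active = activation above a per-plate cutoff, the mean activation of sample wells on that plate plus 3 SD, cut at about 8% in these data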
MC4R antag cAMP = MC4R antagonists of cAMP signaling, primary screen, cell-based, TR-FRET, antagonist arm of biased-ligand search; Melanocortin receptor 4 (Homo sapiens), P32245; MC4R-expressing cells, MTII-stimulated cAMP, LANCE TR-FRET; inhibition, % at 6.5 µM; 0.48% of 360,000 active;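 active = inhibition above its plate's cutoff, the mean of tested wells on that plate plus 3 SD, cut at about 29% in these data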;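 also: 0% = Melanotan II alone and 100% = Melanotan II plus saturating MCL0020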
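Assay system: U2OS-MC4R stable cell line; Also added: Melanotan II; Technique: Eu-cAMP/anti-cAMP TR-FRET, emission 671 nm; Times: 30-min compound, 1-h challenge, 1-h detection, room temperature.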
ANO1 activ = TMEM16A chloride channel activators or potentiators, primary screen, cell-based, HTS; HEK293 TMEM16A/YFP-H148Q/I152L, iodide quench fluorescence; active compounds read low; B-score at 10 µM; 0.3% of 340,000 active; Anoctamin-1 (Mus musculus), Q8BHY3;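 active = fluorescence-ratio B-score plate-corrected deviation score at least 3 library SD below zero, with starting fluorescence score within 5 deviations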;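 also: channel opened by trigger with iodide after compound preincubation; score built on the fluorescence ratio of max minus min over baseline; more negative score means more quench and so TMEM16A activation or potentiation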
ANO1 block = TMEM16A chloride channel inhibitors, primary screen, cell-based, HTS; 1.2% of 310,000 active; Anoctamin-1 (Mus musculus), Q8BHY3; HEK293 TMEM16A/YFP iodide influx fluorescence, ionomycin; normalized B-score (activity score, 25-100; higher = stronger inhibition) at 10 µM;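 active = ratio plate-corrected score three or more library SD toward inhibition, starting fluorescence score within five deviations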;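 also: score derived from kinetic fluorescence span divided by baseline fluorescence per well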
beta cell repl = inducers of MIN6 beta-cell proliferation, primary screen, ATP luminescence, uHTS. MIN6 cells proliferation, ATPlite luminescence, 48 h; cells starved in 0.2% serum; 100% = growth in 10% serum. proliferation, % at 10 µM. 0.29% of 330,000 active. AID 2380, 2010;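 active = compounds whose signal lies at least 3.5 SD above the mean of all wells on their plate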;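 also: 0% = DMSO-treated cells in low-serum medium and 100% = 10% serum control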
HTR2A ag = mouse Htr2a agonists via beta-arrestin recruitment, primary screen, cell-based, luminescence; activation, % at 7.6 µM; AID 624169, 2012; 0.66% of 360,000 active; CHO-K1 mHTR2A beta-arrestin complementation; percent of 30 µM serotonin response;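 active = activation above a run cutoff, the mean activation of all tested compounds plus 3 SD, cut at about 14% in these data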;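 also: 0% = plate median of compound wells and 100% = 30 µM serotonin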
Target sequence (P35363 whole entry, looked up): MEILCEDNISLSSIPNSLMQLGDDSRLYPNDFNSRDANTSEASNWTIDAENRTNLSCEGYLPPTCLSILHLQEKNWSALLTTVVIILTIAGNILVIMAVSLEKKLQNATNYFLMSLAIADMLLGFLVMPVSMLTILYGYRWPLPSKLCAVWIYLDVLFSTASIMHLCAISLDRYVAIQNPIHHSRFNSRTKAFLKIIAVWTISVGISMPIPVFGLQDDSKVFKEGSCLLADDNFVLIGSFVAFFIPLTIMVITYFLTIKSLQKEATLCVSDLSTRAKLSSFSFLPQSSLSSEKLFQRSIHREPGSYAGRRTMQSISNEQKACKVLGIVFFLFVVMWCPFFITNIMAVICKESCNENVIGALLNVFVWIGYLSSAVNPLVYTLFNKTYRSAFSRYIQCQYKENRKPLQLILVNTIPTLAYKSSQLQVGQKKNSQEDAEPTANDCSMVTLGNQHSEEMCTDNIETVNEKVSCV
MC4R barr ag = MC4R beta-arrestin agonists, retest, confirmation, cell-based, luminescence, U2OS; shares compounds with MC4R barr agon; U2OS MC4R beta-arrestin recruitment; scaled DMSO 0%, Melanotan II 100%; activation, % at 8.9 µM; 31% of 2,400 active; AID 602192, 2012;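 active = mean activation across replicates above the hit cutoff set in the earlier primary screen, cut at about 8% in these data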
MOR DOR agonist = agonists of MOR-DOR heterodimerization, counter-screen for MC4R biased agonist project, cell-based, luminescence; shares compounds with MC4R barr agon; U2OS PathHunter beta-arrestin, beta-gal luminescence; percent of deltorphin B response, DMSO zero; activation, % at 9.2 µM; 5.8% of 2,400 active;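 active = mean activation across replicates exceeds the hit threshold derived in the earlier primary screen, cut at about 18% in these data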;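 also: 100% = deltorphin B at 0.9 µM final and 0% = DMSO alone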
* = called active by the depositor; i = inactive; · = no result shown.

SMILES	MC4R barr agon	MC4R antag cAMP	ANO1 activ	ANO1 block	beta cell repl	HTR2A ag	MC4R barr ag	MOR DOR agonist
COc1ccc(N2CCN(C(=O)COCc3cc(-c4ccc5c(c4)OCO5)on3)CC2)cc1	-0.1	-7.0	i	i	-2.3	4.5	·	·
O=C(COC(=O)c1cc(Br)ccc1O)Nc1ccc2c(c1)OCO2	10.3*	1.6	i	·	-3.8	-2.2	0.9	3.5
N=c1c2c(-c3ccccc3)c(-c3ccccc3)n(Cc3ccco3)c2ncn1CCCn1ccnc1	-0.8	18.6	i	i	·	-0.4	·	·
O=C(NC(=S)Nc1ccc2c(c1)OCO2)c1ccc(Cl)cc1	11.2*	-6.4	i	i	-5.6	4.1	0.7	2.5
COc1ccc(Cn2c(SCc3ccccc3C)nc3cc(OC)c(OC)cc3c2=N)cc1	26.3*	14.1	i	i	-5.9	-8.2	7.1	27.3*
CC(C)(C)C(=O)Nc1ccccc1N1CCN(c2ccc(F)cc2)CC1	2.7	0.6	i	i	0.2	6.7	·	·
CC(C)(C)C(=O)Nc1sc(-c2ccccc2)cc1C(=O)O	-2.1	10.7	i	i	-4.8	-3.7	·	·
COc1ccc(NC(=O)Nc2cccc3c2O[C@@H](CN(C)S(=O)(=O)c2cn(C)cn2)[C@@H](C)CN([C@H](C)CO)C3=O)cc1	-0.8	9.8	i	·	-4.2	8.2	·	·
Cc1ccc(S(=O)(=O)CC(CN2CCCCC2)N2CCCCC2)cc1 (centres undefined)	0.4	-2.9	i	·	·	3.2	·	·
Cc1c(NC(=O)c2nn(CC(C)C)c(=O)c3ccccc23)c(=O)n(-c2ccccc2)n1C	-2.3	9.2	i	·	0.9	2.1	·	·
CC(=O)c1ccc2c(c1)Cc1cc(C(C)=O)ccc1-2	14.1*	-4.6	i	i	0.0	2.5	-0.6	7.6
Cc1ccc([N+](=O)[O-])cc1NC(=O)c1ccc(CSc2ccccc2)cc1	13.6*	5.2	i	i	-0.1	-4.8	7.3	4.4
CC(=O)OCC(=O)N1N=C(c2ccc3ccccc3c2)CC1c1ccccc1 (centres undefined)	-0.5	2.6	i	i	-4.0	3.2	·	·
CCOc1cc(/C=N/N=C(\N)c2nonc2N)cc(Br)c1OCc1cccc2ccccc12	30.7*	1.4	i	i	-5.6	3.4	10.8*	7.6
COc1cccc(/C=N/NC(N)=S)c1OCc1ccccc1Cl	3.0	-7.0	i	i	-5.8	1.5	·	·
CCOC(=O)CNC(=O)c1cc(-c2ccccn2)nc2c(C)c(Cl)ccc12	29.8*	14.5	i	i	-3.8	-4.3	-2.8	5.2
CCCCCCCCCCCCCCCC[n+]1cccc2ccccc21	18.4*	-8.3	i	100*	-2.9	3.6	34.3*	22.8*
CCN1C(=O)/C(=C/N(C(C)=O)c2ccccc2)N(c2ccccc2)C1=S	-2.2	13.3	i	i	-2.7	-2.3	·	·
Cc1ccsc1C(=O)N1CCC1(C)C(=O)NS(=O)(=O)c1cccc(F)c1 (centres undefined)	-1.9	7.7	·	·	·	0.7	·	·
O=C(NCc1cccnc1)c1ccccc1NS(=O)(=O)c1ccc(Br)cc1	-0.5	3.0	i	·	0.5	-8.9	·	·
Nc1nc(CCl)nc(Nc2cccc3ccccc23)n1	25.8*	6.9	i	i	-3.7	1.0	18.7*	43.0*
COc1ccc(/C=N/NC(=O)c2ccc(COc3ccccc3Cl)o2)cc1	9.9*	6.5	i	i	-2.2	-1.0	6.1	3.6
O=C(NCc1cccc(C(F)(F)F)c1)c1csc(COCCO)n1	-0.4	2.6	·	·	·	9.8	·	·
COc1ccc(NC(=O)c2cc(-c3cccnc3)nc3ccc(C)cc23)cc1OC	0.2	4.8	i	·	·	-2.3	·	·
Cc1cccc(N2C(=O)CC(SC(=Nc3ccccc3)Nc3ccccc3)C2=O)c1 (centres undefined)	2.8	7.4	i	i	-2.2	-7.6	·	·
SMILES	MC4R barr agon	MC4R antag cAMP	ANO1 activ	ANO1 block	beta cell repl	HTR2A ag	MC4R barr ag	MOR DOR agonist
COc1ccccc1CC(=O)Nc1ccc(-c2noc(COc3ccc(Cl)c(C)c3)n2)cc1	10.5*	8.8	i	i	-3.9	3.1	1.4	7.5
Nc1c(C(=O)Nc2ccccc2Cl)nnn1-c1ccc2c(c1)OCCO2	15.7*	9.5	i	i	2.0	0.0	2.0	3.6
CCOC(=O)Cn1c(=NC(=O)c2nc3ccccc3s2)sc2cc(S(N)(=O)=O)ccc21	11.5*	28.3	i	i	-1.9	5.3	1.2	2.9
COc1ccc(C(=O)Nc2ccc(N3CCCCC3)cc2)cc1Br	12.8*	-2.4	i	i	3.1	-1.0	2.3	8.4
O=C(COc1ccc(-n2cnnn2)cc1)Nc1cc(Cl)cc(Cl)c1	16.6*	-0.2	i	·	1.1	-5.0	4.9	7.6
O=C(CSCc1ccco1)N1CCc2ccccc21	0.3	15.4	i	i	-1.4	3.9	·	·
COc1ccc(S(=O)(=O)N2CCOCC2)cc1NC(=O)c1ccccc1-c1ccc(C(F)(F)F)cc1	10.0*	17.9	i	i	0.0	-4.6	-0.4	2.2
COc1cc(C(F)(F)F)nc2ccc(C#CCOC(=O)Nc3ccccc3)cc12	14.3*	5.7	i	i	-6.1	2.4	5.8	6.2
CCCCN(CCCNC(=O)c1c(C)cc(=O)oc1C)c1ccccc1	1.6	4.5	i	i	-0.7	-8.3	·	·
O=C(COC(=O)c1ccncc1)NCc1ccccc1	-0.7	2.4	i	i	1.0	7.5	·	·
CCN1C(=O)CS/C1=N\S(=O)(=O)c1ccc(Cl)cc1	-1.9	5.0	i	i	-1.5	-0.1	·	·
COc1ccc(NC(=O)CC(c2ccc(F)cc2)c2ccc(OC(C)C)cc2)cc1 (centres undefined)	15.4*	8.8	i	i	-1.4	2.5	7.2	3.3
CC1CCCN(C(=O)CCNC(=O)Cn2cnc3ccccc3c2=O)C1 (centres undefined)	0.4	-1.6	i	i	0.0	-5.4	·	·
